In ChEMBL document CHEMBL4261487, “Small structural changes of the imidazopyridine diacylglycerol acyltransferase 2 (DGAT2) inhibitors produce an improved safety profile” (Medchemcomm, 2017):
In brackets after ≈: the same amount, converted by molar mass. Blank lines part the entries; values can stand above or below the compound they belong to.

Key:
UGT = test: (§1) Drug metabolism in human liver microsomes assessed as UGT-mediated glucuronidation by measuring clearance rate; type: ADME; details: liver microsomes, read-out: CLH
CYP3A4 = CYP3A4 (Homo sapiens, UniProt P08684); test: (§2) Drug metabolism in human liver microsomes assessed as CYP3A4-mediated oxidative metabolism by measuring clearance rate; type: ADME; details: liver microsomes, read-out: CLH
Chain of CYP3A4 (P08684 whole entry): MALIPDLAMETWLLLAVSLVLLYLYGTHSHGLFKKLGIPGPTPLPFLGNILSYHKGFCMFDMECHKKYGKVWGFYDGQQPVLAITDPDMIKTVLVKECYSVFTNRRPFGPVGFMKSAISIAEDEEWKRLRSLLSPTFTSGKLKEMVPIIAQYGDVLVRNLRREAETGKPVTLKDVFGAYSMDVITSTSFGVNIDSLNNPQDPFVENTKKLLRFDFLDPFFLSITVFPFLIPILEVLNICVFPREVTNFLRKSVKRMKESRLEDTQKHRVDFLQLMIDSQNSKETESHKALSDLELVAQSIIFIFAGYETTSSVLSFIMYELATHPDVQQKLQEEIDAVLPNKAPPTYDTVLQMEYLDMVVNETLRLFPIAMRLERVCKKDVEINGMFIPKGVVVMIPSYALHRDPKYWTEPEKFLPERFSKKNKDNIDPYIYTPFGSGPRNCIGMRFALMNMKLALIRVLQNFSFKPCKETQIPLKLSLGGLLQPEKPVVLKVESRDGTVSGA

[1] = target: T1, Diacylglycerol O-acyltransferase 2 (Homo sapiens, UniProt Q96PD7); test: Inhibition of human DGAT2
T1 sequence (Q96PD7 whole entry): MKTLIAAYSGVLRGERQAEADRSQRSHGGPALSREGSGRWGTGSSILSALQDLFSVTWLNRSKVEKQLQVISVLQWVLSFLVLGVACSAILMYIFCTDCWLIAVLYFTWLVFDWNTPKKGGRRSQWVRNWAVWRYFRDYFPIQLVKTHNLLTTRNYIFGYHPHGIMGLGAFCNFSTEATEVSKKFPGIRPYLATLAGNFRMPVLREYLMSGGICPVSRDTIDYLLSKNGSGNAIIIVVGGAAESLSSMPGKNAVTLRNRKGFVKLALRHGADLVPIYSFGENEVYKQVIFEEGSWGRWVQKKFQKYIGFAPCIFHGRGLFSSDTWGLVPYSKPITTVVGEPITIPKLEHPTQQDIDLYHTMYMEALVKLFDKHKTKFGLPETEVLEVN
In short: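 IC50 against human DGAT2 in an enzymatic assay, reported as the geometric mean of at least three replicates with SEM.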

Rattus norvegicus = test: In vivo DGAT2 inhibition in po dosed sucrose-fed rat assessed as decrease in plasma triglyceride levels after 2 hrs; type: functional, organism-based
In short: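 Rats fed a high-sucrose diet, single oral dose of test article or vehicle; plasma TG measured in tail-vein blood 2 h post dose; n = 7–8 per group; results as percent change from vehicle group, one-way ANOVA with Dunnett's test.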

[2] = Apparent permeability of the compound at pH 7.4; type: ADME; details: not told
[3] = Half life in beagle dog at 5 mg/kg, po; type: ADME, organism-based, Canis lupus familiaris; details: in vivo
Canis familiaris [4] = test: Unbound Cmax in beagle dog at 10 mg/kg, po qd administered for 1 month; type: ADME, organism-based, Canis lupus familiaris; details: in vivo
In short: (§3)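 Beagle dogs were dosed orally once daily in a 14-day exploratory study or 1-month toxicity studies. Steady-state systemic exposure over the 24 h dosing interval is reported as the mean of male and female values combined.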

[5] = Ratio of Cmax in beagle dog at 30 mg/kg, po qd administered for 1 month to IC50 for in vitro inhibition of dog DGAT2; type: organism-based, Canis lupus familiaris; details: in vivo
In short: (§4)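 One-month toxicity study in Beagle dogs with N = 2/sex/dose. Plasma exposure at each dose level was referenced to the dog DGAT2 enzymatic IC50, reported as the geometric mean of at least three replicates.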

[6] = Half life in beagle dog at 1 mg/kg, iv; type: ADME, organism-based, Canis lupus familiaris; details: in vivo
[7] = Ratio of Cmax in beagle dog at 3 mg/kg, po qd administered for 1 month to IC50 for in vitro inhibition of dog DGAT2; type: organism-based, Canis lupus familiaris; details: in vivo; in short: as §4
Canis familiaris [8] = test: In vivo inhibition of DGAT2 in beagle dog assessed as coverage of in vitro IC50 for dog DGAT2 at 3 mg/kg, po qd administered for 1 month; type: functional, Canis lupus familiaris; design: scale not given: the % may be the effect or the level left
In short: (§5)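 Beagle dogs, once-daily oral dosing for 14 days or 1 month; systemic exposure with sexes combined; coverage is the average % above dog DGAT2 IC50 at steady state over the 24 h dosing interval.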

Canis familiaris [9] = test: Unbound Cmax in beagle dog at 30 mg/kg, po qd administered for 1 month; type: ADME, organism-based, Canis lupus familiaris; details: in vivo
In short: (§6)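 One-month dog toxicity study with once-daily oral dosing. Toxicity groups were 2/sex/dose, and unbound peak exposure was taken from toxicokinetic sampling.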

[10] = Apparent intrinsic clearance in rat hepatocytes assessed per million cells; type: ADME, cell-based, Hepatocyte
Canis familiaris [11] = test: In vivo inhibition of DGAT2 in beagle dog assessed as coverage of in vitro IC50 for dog DGAT2 at 10 mg/kg, po qd administered for 1 month; type: functional, Canis lupus familiaris; design: scale not given: the % may be the effect or the level left; in short: as §5
[12] = Oral bioavailability in beagle dog at 5 mg/kg; type: ADME, organism-based, Canis lupus familiaris; details: in vivo
[13] = target: T2, Diacylglycerol O-acyltransferase 2 (Rattus norvegicus, UniProt Q5FVP8); test: Inhibition of rat DGAT2
T2 sequence (Q5FVP8 whole entry): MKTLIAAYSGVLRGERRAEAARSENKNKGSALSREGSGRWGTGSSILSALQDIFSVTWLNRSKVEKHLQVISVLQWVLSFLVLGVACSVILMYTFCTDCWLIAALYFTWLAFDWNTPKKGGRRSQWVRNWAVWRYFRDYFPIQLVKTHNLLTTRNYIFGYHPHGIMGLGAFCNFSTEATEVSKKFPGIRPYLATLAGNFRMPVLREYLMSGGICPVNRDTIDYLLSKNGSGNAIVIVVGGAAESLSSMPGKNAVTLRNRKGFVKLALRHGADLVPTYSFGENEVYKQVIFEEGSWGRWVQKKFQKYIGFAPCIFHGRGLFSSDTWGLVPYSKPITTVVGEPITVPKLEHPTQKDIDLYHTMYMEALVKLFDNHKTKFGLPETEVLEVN

Canis familiaris [14] = test: In vivo inhibition of DGAT2 in beagle dog assessed as coverage of in vitro IC50 for dog DGAT2 at 30 mg/kg, po qd administered for 1 month; type: functional, Canis lupus familiaris; design: scale not given: the % may be the effect or the level left; in short: as §5
[15] = Fraction unbound in rat plasma; type: ADME, cell-free
[16] = Ratio of Cmax in beagle dog at 10 mg/kg, po qd administered for 1 month to IC50 for in vitro inhibition of dog DGAT2; type: organism-based, Canis lupus familiaris; details: in vivo; in short: as §4
[17] = Drug metabolism in human liver microsomes assessed as fraction of UGT-mediated glucuronidation preincubated for 5 mins followed by addition of NADPH regenerating system and measured after 2.5 to 60 mins; type: ADME
In short: (§7)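 Fractions of metabolism attributed to CYP oxidation and UGT glucuronidation were derived from human liver microsomal incubations. For the glucuronidation arm, microsomes were supplemented with the UGT cofactor UDP-glucuronic acid.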

[18] = Fraction unbound in dog plasma; type: ADME, cell-free, Canis lupus familiaris
Canis familiaris [19] = test: Unbound AUC in beagle dog at 30 mg/kg, po qd administered for 1 month; type: ADME, organism-based, Canis lupus familiaris; details: in vivo; in short: as §3
[20] = Plasma clearance in beagle dog at 1 mg/kg, iv; type: ADME, organism-based, Canis lupus familiaris
Canis familiaris [21] = test: Unbound AUC in beagle dog at 10 mg/kg, po qd administered for 1 month; type: ADME, organism-based, Canis lupus familiaris; details: in vivo; in short: as §3
[22] = Thermodynamic solubility of the compound at pH 6.5; type: physicochemical; details: buffer, read-out: Therm_solubility
Canis familiaris [23] = test: Unbound AUC in beagle dog at 3 mg/kg, po qd administered for 1 month; type: ADME, organism-based, Canis lupus familiaris; details: in vivo; in short: as §3
[24] = Apparent intrinsic clearance in human hepatocytes assessed per million cells; type: ADME, cell-based, Hepatocyte
[25] = target: T3, Diacylglycerol O-acyltransferase 2 (Canis lupus familiaris, UniProt A0A8I3NDW2); test: Inhibition of dog DGAT2
T3 sequence (A0A8I3NDW2 whole entry): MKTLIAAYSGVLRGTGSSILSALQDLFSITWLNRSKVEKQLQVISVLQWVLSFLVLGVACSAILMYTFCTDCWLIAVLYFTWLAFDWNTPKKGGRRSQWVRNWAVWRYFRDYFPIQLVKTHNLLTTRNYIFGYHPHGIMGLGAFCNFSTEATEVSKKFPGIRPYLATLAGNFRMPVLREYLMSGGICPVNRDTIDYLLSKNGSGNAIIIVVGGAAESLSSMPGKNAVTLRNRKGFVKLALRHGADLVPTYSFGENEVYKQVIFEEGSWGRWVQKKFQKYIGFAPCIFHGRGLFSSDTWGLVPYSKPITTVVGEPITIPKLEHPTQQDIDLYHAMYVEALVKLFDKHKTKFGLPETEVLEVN

Canis familiaris [26] = test: Toxicity in beagle dog at 3 to 30 mg/kg, po qd administered for 1 month; type: organism-based, Canis lupus familiaris; details: in vivo
Cytochrome P450 3A4 [27] = target: T4, Cytochrome P450 3A4 (Homo sapiens, UniProt P08684); test: Drug metabolism in human liver microsomes assessed as fraction of CYP3A4-mediated oxidative metabolism preincubated for 5 mins followed by addition of NADPH regenerating system and measured after 2.5 to 60 mins; type: ADME; in short: as §7
T4 sequence (P08684 whole entry): as the sequence (P08684 whole entry) above

[28] = as §1; type: ADME; details: microsomes
[29] = target: T5, Diacylglycerol O-acyltransferase 1 (Homo sapiens, UniProt O75907); test: Inhibition of DGAT1 (unknown origin)
T5 sequence (O75907 whole entry): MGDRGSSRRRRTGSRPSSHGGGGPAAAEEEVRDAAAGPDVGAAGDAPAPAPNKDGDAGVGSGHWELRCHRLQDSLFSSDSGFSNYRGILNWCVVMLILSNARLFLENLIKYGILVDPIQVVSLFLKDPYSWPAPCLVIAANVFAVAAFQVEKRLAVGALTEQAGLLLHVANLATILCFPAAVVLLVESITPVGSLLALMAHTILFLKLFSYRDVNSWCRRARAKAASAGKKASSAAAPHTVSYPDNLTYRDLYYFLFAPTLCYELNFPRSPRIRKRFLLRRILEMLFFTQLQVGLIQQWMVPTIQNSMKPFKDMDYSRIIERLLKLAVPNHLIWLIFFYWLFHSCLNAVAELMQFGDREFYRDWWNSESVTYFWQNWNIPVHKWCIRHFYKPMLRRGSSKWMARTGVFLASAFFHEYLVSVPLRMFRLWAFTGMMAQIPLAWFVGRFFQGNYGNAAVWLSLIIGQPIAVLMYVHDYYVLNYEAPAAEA

Cytochrome P450 3A4 [30] = target: T4, Cytochrome P450 3A4; test: as §2; type: ADME; details: microsomes
[31] = Volume of distribution at steady state in beagle dog at 1 mg/kg, iv; type: ADME, organism-based, Canis lupus familiaris; details: in vivo, read-out: Vdss
In short: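 Male Beagle dogs, single iv dose, crystalline form of compound; value is the mean of two experiments.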

[32] = Apparent intrinsic clearance in dog hepatocytes assessed per million cells; type: ADME, cell-based, Canis lupus familiaris, Hepatocyte
Canis familiaris [33] = test: Unbound Cmax in beagle dog at 3 mg/kg, po qd administered for 1 month; type: ADME, organism-based, Canis lupus familiaris; details: in vivo; in short: as §6

SMILES: C[C@H](c1nc2ccc(N3CCC[C@@H](C(=O)N4CCCC4)C3)nc2[nH]1)n1cc(Cl)cn1
microsomal CLint (UGT): 7.6 µL/min/mg
microsomal CLint (CYP3A4): 26 µL/min/mg

SMILES: CC(c1nc2cnc(N3CCC[C@@H](C(=O)N4CCCC4)C3)nc2[nH]1)n1cc(Cl)cn1 (single isomer, unassigned; diastereomer 1) [listing 1 of 2 here]
inhibition (Rattus norvegicus): Dose-dependent effect

SMILES: CC(C)(c1nc2ccc(N3CCC[C@@H](C(=O)N4CCCC4)C3)nc2[nH]1)n1cc(Cl)cn1
microsomal CLint (CYP3A4): 35.4 µL/min/mg

The next lines start with results.

microsomal CLint (UGT): 15.2 µL/min/mg
microsomal CLint (CYP3A4): 21.5 µL/min/mg
IC50 [1]: 37 nM
SMILES: CC(c1nc2cnc(N3CCC[C@@H](C(=O)N4CCCC4)C3)nc2[nH]1)n1cc(Cl)cn1 (single isomer, unassigned; diastereomer 2)

Papp [2]: 16.2 ×10⁻⁶ cm/s
half-life [3]: 228 min
fCmax (Canis familiaris [4]): 487 nM
Ratio [5]: 33
half-life [6]: 66 min
Ratio [7]: 3
fCmax (Canis familiaris [9]): 1760 nM
CLH(app) [10]: 12 µL/min
bioavailability [12]: 32%
IC50 [13]: 241 nM
fraction unbound [15]: 0.18
Ratio [16]: 9
Ratio [17]: 0.52
fraction unbound [18]: 0.25
fAUC (Canis familiaris [19]): 1560 ng·h/mL
clearance [20]: 7.3 mL/min/kg
fAUC (Canis familiaris [21]): 540 ng·h/mL
solubility thermodynamic [22]: 53 µg/mL (≈ 124 µM)
fAUC (Canis familiaris [23]): 149 ng·h/mL
CLH(app) [24]: 13.1 µL/min
IC50 [25]: 53 nM
Ratio (Cytochrome P450 3A4 [27]): 0.48
CLH [28]: 20.3 µL/min/mg
IC50 [29]: > 50 µM
CLH (Cytochrome P450 3A4 [30]): 23.5 µL/min/mg
Vd [31]: 0.58 L/kg
CLH(app) [32]: < 8 µL/min
IC50 [1]: 26 nM
fCmax (Canis familiaris [33]): 140 nM
SMILES: CC(c1nc2cnc(N3CCC[C@@H](C(=O)N4CCCC4)C3)nc2[nH]1)n1cc(Cl)cn1 (single isomer, unassigned; diastereomer 1) [listing 2 of 2 here]
Activity (Canis familiaris [8]): 21%
Activity (Canis familiaris [11]): 50%
Activity (Canis familiaris [14]): 74%
Activity (Canis familiaris [26]): Non-Toxic
